Read-outs that look alike come from different tables or passages of the source.
Experiments:
[1] = target: preformed Aβ40 aggregates (Homo sapiens, UniProt P05067); assay type: biochemical; conditions: metal-free and metal-treated conditions
TEAC assay in EtOH = assay type: biochemical; conditions: relative to Trolox
Method in brief: (§1)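 Radical scavenging was measured by the test compound's quenching of pre-formed ABTS cation radicals (ABTS•⁺). The read-out was absorbance on a microplate reader, and capacity was expressed as Trolox equivalents.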

metal-free Aβ40 monomer [2] = target: T1, metal-free Aβ40 monomer (Homo sapiens, UniProt P05067); assay: 2D SOFAST-HMQC NMR with metal-free monomeric Aβ40; assay type: binding; conditions: [Aβ40] 80 μM; compound 800 μM (10 equiv); pH 7.4; 10 °C
Method in brief: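 Uniformly ¹⁵N-labeled monomeric Aβ40 (80 μM) with test compound at 0 or 800 μM in 20 mM phosphate buffer, pH 7.4, 50 mM NaCl, 7 % (v/v) D₂O, at 10 °C. 2D ¹H–¹⁵N SOFAST-HMQC spectra were recorded at 900 MHz with a cryogenic probe. Per-residue chemical shift perturbations were plotted against the average CSP with standard deviation; unresolved residues were excluded.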

[3] = TEAC assay in M17 cell lysates; assay type: biochemical; conditions: relative to Trolox
Method in brief: as §1

[4] = target: preformed Aβ42 aggregates (Homo sapiens, UniProt P05067); assay type: biochemical; conditions: metal-free and metal-treated conditions
metal-free Aβ40 [5] = target: T2, metal-free Aβ40 (Homo sapiens, UniProt P05067); assay: ESI-MS of metal-free Aβ40 incubated with compound; assay type: binding; conditions: [Aβ40] 10 μM; [L2-b2] 50 μM; pH 7.5; 37 °C; 6 h
Aβ40 = Aβ40 (Homo sapiens, UniProt P05067); assay type: biochemical; conditions: inhibition experiment; vs compound-free and L2-b1-treated conditions
[6] = tested on: SK-N-BE(2)-M17 (M17) cells; assay: Viability of cells treated with metal-free Aβ or metal–Aβ followed by compound; assay type: cell-based, human; conditions: [Aβ] 10 μM, [CuCl2 or ZnCl2] 10 μM, [L2-b2] 20 μM, MTT
Method in brief: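 SK-N-BE(2)-M17 neuroblastoma cells were first exposed to metal-free Aβ40 or Aβ42, or to Aβ premixed with CuCl2 or ZnCl2. Test compound was added afterwards. Viability was measured by MTT absorbance on a microplate reader and expressed as % of cells given DMSO only (0–1 %, v/v).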

Aβ42 = Aβ42 (Homo sapiens, UniProt P05067); assay type: biochemical; conditions: inhibition experiment; vs compound-free and L2-b1-treated conditions
Method in brief: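 Aβ42 (25 μM) was incubated with test compound (50 μM), either metal-free or with CuCl2 or ZnCl2 (25 μM). Cu samples were at pH 6.6; metal-free and Zn samples at pH 7.4. Incubation was at 37 °C with constant agitation. Size distribution was read by gel/Western blot with anti-Aβ antibody 6E10, and morphology by TEM of the same samples.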

Cu^II–Aβ40 = Cu^II–Aβ40 (Homo sapiens, UniProt P05067); assay: nESI-MS and MS/MS of Aβ40 incubated with Cu^II and compound; assay type: biochemical; conditions: [Aβ40] 20 μM; [CuCl2] 20 μM; [L2-b2] 120 μM; pH 7.5; 37 °C; 30 min
metal-free Aβ40 monomer [7] = target: T1, metal-free Aβ40 monomer; conditions: ref 4e; cited from earlier work
[8] = tested on: metal-free Aβ and metal–Aβ; conditions: ref 4b,f; cited from earlier work
metal-free Aβ40 [9] = target: T2, metal-free Aβ40; conditions: ref 4b,f; cited from earlier work

Chain of preformed Aβ40 aggregates (P05067 672-711 limits assumed): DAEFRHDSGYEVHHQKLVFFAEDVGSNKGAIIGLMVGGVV
T1 sequence (P05067 672-711 limits assumed): as above
T2 sequence (P05067 672-711 limits assumed): as above
Chain of Aβ42 (P05067 672-713 limits assumed): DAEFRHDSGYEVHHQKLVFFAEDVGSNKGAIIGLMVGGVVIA
Chain of preformed Aβ42 aggregates (P05067 672-713 limits assumed): as above
Chain of Aβ40 (P05067 672-711 limits assumed): as the sequence (P05067 672-711 limits assumed) above
Chain of Cu^II–Aβ40 (P05067 672-711 limits assumed): as above

For `c1ccc(CNCc2ccccn2)nc1` [DPA1, bis(pyridin-2-ylmethyl)amine, reference compound], the “Disaggregation of preformed Aβ40 aggregates (gel/Western blot)” value [1] was “could not detectably disaggregate preformed Aβ40 aggregates”.
In the case of `CN(C)c1ccc(CNCc2ccc(N(C)C)cn2)nc1` [DPA2, 6-((((5-(dimethylamino)pyridin-2-yl)methyl)amino)methyl)-N,N-dimethylpyridin-3-amine], the “Disaggregation of preformed Aβ40 aggregates (gel/Western blot)” value [1] is reported as “could not detectably disaggregate preformed Aβ40 aggregates”.
With `CN(C)c1ccc(CNc2ccccc2)nc1` [L2-b1, N,N-dimethyl-6-((phenylamino)methyl)pyridin-3-amine] the “Disaggregation of preformed Aβ40 aggregates (gel/Western blot)” value [1] was “could not detectably disaggregate preformed Aβ40 aggregates”, the TEAC value (TEAC assay in EtOH) was 0.8 ± 0.1 and the “Interaction with metal-free Aβ40 monomer (CSP)” value (metal-free Aβ40 monomer [2]) was “weak interactions with metal-free Aβ”. It also gave a TEAC value [3] of 0.7 ± 0.1.
With `CN(C)c1ccc(NCc2ccc(N(C)C)cn2)cc1` [L2-b2, N^1-((5-(dimethylamino)pyridin-2-yl)methyl)-N^4,N^4-dimethylbenzene-1,4-diamine] the “Disaggregation of preformed Aβ42 aggregates (gel/Western blot)” value [4] was “dismantle preformed metal-free and metal-treated Aβ42 aggregates”, the “Interaction with metal-free Aβ (ESI-MS)” value (metal-free Aβ40 [5]) was “forming a covalent adduct of Aβ–cationic imine” and the “Disaggregation of preformed Aβ40 aggregates (gel/Western blot)” value [1] was “displayed various-sized peptide aggregates to different degrees”. For the same compound, the “Morphology of resultant Aβ40 aggregates (TEM)” value (Aβ40) was “more amorphous aggregates and/or smaller fibrils”, the “Effect on toxicity triggered by metal-free Aβ and metal–Aβ in living cells” value [6] was “possibly alleviate toxicity triggered by metal-free Aβ and metal–Aβ in living cells” and the “Morphology of resultant Aβ42 aggregates (TEM)” value (Aβ42) was “more amorphous aggregates and/or smaller fibrils”. The TEAC value (TEAC assay in EtOH) was 1.9 ± 0.1, the “Interaction with metal-free Aβ40 monomer (CSP)” value (metal-free Aβ40 monomer [2]) was “weak interactions with metal-free Aβ” and the TEAC value [3] was 1.1 ± 0.1. The “Mass loss of Aβ40 compared to apo Aβ40 (degraded Aβ)” value (Cu^II–Aβ40) was 89.1 (± 0.1) Da.
For `CN(C)c1ccc(NCc2ccccn2)cc1` [L2-b, N^1,N^1-dimethyl-N^4-(pyridin-2-ylmethyl)benzene-1,4-diamine], the “Interaction with metal-free Aβ40 monomer (CSP)” value (metal-free Aβ40 monomer [7]) is given as “weak interactions with metal-free Aβ”, the “Reactivity toward metal-free Aβ and metal–Aβ aggregation pathways” value [8] is given as “reactivity only for metal–Aβ species” and the “Interaction with metal-free Aβ” value (metal-free Aβ40 [9]) is given as “unable to interact with metal-free Aβ”.
For `NCc1ccccn1` [PMA1, pyridin-2-yl-methanamine, reference compound], the “Disaggregation of preformed Aβ40 aggregates (gel/Western blot)” value [1] was “could not detectably disaggregate preformed Aβ40 aggregates”.
In the case of `CN(C)c1ccc(CN)nc1` [PMA2, 6-(aminomethyl)-N,N-dimethylpyridin-3-amine, reference compound], the “Disaggregation of preformed Aβ40 aggregates (gel/Western blot)” value [1] is reported as “could not detectably disaggregate preformed Aβ40 aggregates”.

Reference: paper PMC5826595 (Chemistry (Weinheim an der Bergstrasse, Germany), 2017)
